Active and inactive are the calls of the source. No cut-off for these calls is given here. *1 amine or outer side, *2 acyl side, *3 side chain or, on linkers, in order; H or OH if unused. Where a SMILES comes first, the peptide text is derived from it. Bridges are numbered along the chain shown (N, C = ends). TBMB = c1c(C[*:1])cc(C[*:3])cc1C[*:2]
How the values were obtained:
[1] = Inhibition of recombinant Staphylococcus aureus SrtA N24 deletion mutant by using abz-LPATG-dnp as substrate
Sortase A [2] = target: T1, Sortase A (Staphylococcus aureus, UniProt Q9S446); test: Inhibition of Staphylococcus aureus His6-biotinylated SrtA expressed in Escherichia coli XL1-blue using Dabcyl-LPETG-Edans as substrate assessed as residual activity by fluorescence assay
T1 sequence (Q9S446 whole entry): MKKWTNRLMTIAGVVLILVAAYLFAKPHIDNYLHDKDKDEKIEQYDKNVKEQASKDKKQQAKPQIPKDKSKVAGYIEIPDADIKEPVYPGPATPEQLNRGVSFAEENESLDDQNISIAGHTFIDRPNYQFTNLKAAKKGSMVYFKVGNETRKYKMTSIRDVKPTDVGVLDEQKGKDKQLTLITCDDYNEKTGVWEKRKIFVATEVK
Summary of the method: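 (His)6-SrtA26−206 from E. coli XL1-blue, purified by Ni affinity and gel filtration. Enzyme at 2.5 μM incubated with varied peptide concentrations (up to 300 μM). Residual activity measured with 20 μM Dabcyl-LPETG-Edans and 200 μM triglycine in 50 mM Tris-Cl pH 7.4, 150 mM NaCl, 5 mM CaCl2, 0.1% BSA, 37 °C. Fluorescence read at ex 350/em 480 nm. Ki from Supporting Information equations; at least three measurements.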

Sortase A [3] = target: T1, Sortase A; test: Binding affinity to Staphylococcus aureus His6-biotinylated SrtA expressed in Escherichia coli XL1-blue using fluorescein-tagged compound after 15 mins by fluorescence polarization
Summary of the method: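 Serial dilutions of SrtA mixed with 200 nM fluorescein-labeled bicyclic peptide in 50 mM Tris-Cl pH 7.4, 150 mM NaCl, 5 mM CaCl2; 15 min at room temperature. Fluorescence polarization read at 485 nm excitation / 535 nm emission. Kd obtained by nonlinear regression of polarization against total SrtA concentration.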

[4] = target: Urokinase-type plasminogen activator (Homo sapiens, UniProt P00749); test: Inhibition of human uPA using fluorogenic Z-Gly-Gly-Arg-AMC as substrate
Staphylococcus aureus = test: Induction of Fluo-GSLPETGGS substrate transfer to cell wall of SrtA knockout Staphylococcus aureus SKM12 at 1 mM after 24 hrs by fluorescence assay; type: functional
Sortase A [5] = target: T1, Sortase A; test: (§1) Inhibition of SrtA-mediated incorporation of Fluo-GSLPETGGS substrate to cell wall of Staphylococcus aureus Newman after 24 hrs by fluorescence assay; set-up: species or system Staphylococcus aureus subsp. aureus str. Newman
[6] = target: T2, Sortase A (Staphylococcus aureus) (UniProt Q9S446); test: as §1; details: Staphylococcus aureus subsp. aureus str. Newman
T2 sequence (whole entry): T1 sequence (Q9S446 whole entry)

With `O=S(=O)(O)c1cccc(-c2nn3c(-c4ccncc4)nnc3s2)c1` the IC50 [1] was 9.3 µM.

Compound `CC(C)C[C@@H]1NC(=O)[C@H](CCC(N)=O)NC(=O)[C@@H]2CCCN2C(=O)[C@@H]2CSCc3cc(cc(c3)CSC[C@@H](C(=O)NCC(N)=O)NC(=O)[C@@H]3CCCN3C(=O)[C@@H]3CCCN3C1=O)CSC[C@H](NC(=O)[C@H](C)N)C(=O)N[C@@H]([C@@H](C)O)C(=O)N[C@@H](CCC(N)=O)C(=O)N[C@@H](CCCNC(=N)N)C(=O)N2` (H-ACTQRCPQLPPCG-NH2; linker 2-6-12 via TBMB) has a Ki (Sortase A [2]) of 2.4 µM and a Kd (Sortase A [3]) of 1.5 µM.

For `CC(C)[C@@H]1NC(=O)[C@H](CCC(=O)O)NC(=O)[C@H](Cc2ccc(O)cc2)NC(=O)[C@H](CCCNC(=N)N)NC(=O)[C@@H](CO)NC(=O)[C@H](NC(=O)[C@H](C)N)CSCc2cc3cc(c2)CSC[C@@H](C(=O)NCC(N)=O)NC(=O)[C@@H](C)NC(=O)[C@H](CO)NC(=O)CNC(=O)[C@H](CCCNC(=N)N)NC(=O)CNC(=O)[C@H](CCCNC(=N)N)NC(=O)[C@H](CSC3)NC(=O)[C@H](CC(=O)O)NC1=O`, the Ki [4] was 0.053 µM.

For `CC(C)C[C@@H]1NC(=O)[C@H](CCC(N)=O)NC(=O)[C@@H]2CCCN2C(=O)[C@@H]2CSCc3cc(cc(c3)CSC[C@@H](C(=O)NCC(=O)O)NC(=O)[C@@H]3CCCN3C(=O)[C@@H]3CCCN3C1=O)CSC[C@H](NC(=O)[C@H](C)N)C(=O)N[C@@H](Cc1c[nH]cn1)C(=O)N[C@@H](CO)C(=O)N[C@@H](CCCNC(=N)N)C(=O)N2` (H-ACHSRCPQLPPCG-OH; linker 2-6-12 via TBMB), the Ki (Sortase A [2]) was 1.1 µM, the Activity (Staphylococcus aureus) was “Active” and the IC50 (Sortase A [5]) was 167 µM. The inhibition [6] was “Dose-dependent effect”.

`CC(C)C[C@@H]1NC(=O)[C@H](CCC(N)=O)NC(=O)[C@@H]2CCCN2C(=O)[C@@H](NC(=O)[C@H](C)N)CSCc2cc3cc(c2)CSC[C@H](NC(=O)[C@@H]2CCCN2C(=O)[C@@H]2CCCN2C1=O)C(=O)N[C@@H](CCCNC(=N)N)NC(=O)[C@H](C(C)C)NC(=O)[C@H](CO)C(=O)N[C@H](C(=O)NCC(N)=O)CSC3` showed a Ki (Sortase A [2]) of 4.3 µM and a Kd (Sortase A [3]) of 8.8 µM.

Compound `CC(C)C[C@@H]1NC(=O)[C@@H]2CSCc3cc(cc(c3)CSC[C@H](NC(=O)[C@H](C)N)C(=O)N3CCC[C@H]3C(=O)N[C@@H](CCC(N)=O)C(=O)N[C@@H](CC(C)C)C(=O)N3CCC[C@H]3C(=O)N3CCC[C@H]3C(=O)N2)CSC[C@@H](C(=O)NCC(N)=O)NC(=O)[C@@H]2CCCN2C(=O)[C@H](Cc2ccc(O)cc2)NC1=O` (H-ACPQLPPCLYPCG-NH2; linker 2-8-12 via TBMB) has a Ki (Sortase A [2]) of 7.4 µM.

Work on `CC(C)C[C@@H]1NC(=O)[C@H](CCC(N)=O)NC(=O)[C@@H]2CCCN2C(=O)[C@@H]2CSCc3cc(cc(c3)CSC[C@@H](C(=O)NCC(=O)O)NC(=O)[C@@H]3CCCN3C(=O)[C@@H]3CCCN3C1=O)CSC[C@H](NC(=O)[C@H](C)N)C(=O)N[C@@H]([C@@H](C)O)C(=O)N[C@@H](CO)C(=O)N[C@@H](CCCNC(=N)N)C(=O)N2` (H-ACTSRCPQLPPCG-OH; linker 2-6-12 via TBMB) yielded a Ki (Sortase A [2]) of 1.8 µM.

Work on `CC(C)C[C@@H]1NC(=O)[C@H](CCC(N)=O)NC(=O)[C@@H](NC(=O)[C@H](C)N)CSCc2cc3cc(c2)CSC[C@H](NC(=O)[C@@H]2CCCN2C(=O)[C@@H]2CCCN2C(=O)[C@H](CC(C)C)NC1=O)C(=O)N1CCC[C@H]1C(=O)N[C@@H](Cc1ccccc1)C(=O)N[C@@H](CC(N)=O)C(=O)N[C@H](C(=O)NCC(N)=O)CSC3` (H-ACQLLPPCPFNCG-NH2; linker 2-8-12 via TBMB) yielded a Ki (Sortase A [2]) of 19.3 µM.

For `CC(C)C[C@@H]1NC(=O)[C@H](CCC(N)=O)NC(=O)[C@H](CCCNC(=N)N)NC(=O)[C@@H](NC(=O)[C@H](C)N)CSCc2cc3cc(c2)CSC[C@H](NC(=O)[C@@H]2CCCN2C(=O)[C@@H]2CCCN2C1=O)C(=O)N[C@@H](CO)C(=O)N[C@@H](Cc1ccccc1)C(=O)N[C@@H](CCC(=O)O)C(=O)N[C@H](C(=O)NCC(N)=O)CSC3` (H-ACRQLPPCSFECG-NH2; linker 2-8-12 via TBMB), the Ki (Sortase A [2]) was 11.6 µM.
